The record followed here is PubChem BioAssay.

Molecules are shown by their SMILES. Calls of active or inactive are those of the source.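 How the source made its calls, unless noted: active means inhibition of the reporter signal at or above 50%; inactive means inhibition below 50%.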

A word on the inhibition: it is the change of the read-out against control, counted positive when it falls.

Assay [1] can be described thus: inhibitors of TNFa-induced NFkB p65 translocation, primary screen, imaging, HUVEC, MLSMR starter and 10KST1 sets (AID 438;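 active means inhibition above 20% together with a positive visual image hit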;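 further: compound added about 3h40 before a 20 min TNFalpha stimulation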;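 on inhibition: signal is the nuclear over cytoplasmic p65 intensity ratio per well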). As to conditions: HUVEC TNFa-induced p65 nuclear translocation; cell count: measured here: nuclei count (cytotoxicity indicator), at 2.08 µM; inhibition: at 2 µM, stronger effect = higher value, 0% TNFa-plus-vehicle, 100% no-TNFa wells.
A short description of assay [2]: inhibitors of mutant huntingtin aggregation, primary screen, imaging, exon1htt(103Q)mCFP cells, high-content imaging (AID 483;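 active means visual image review flags a hit and inhibition of aggregation exceeds 20%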;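 further: compound exposure lasted 3 days before fixation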;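 on nuclei count: percent of the per-plate median nuclei count of sample wells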). The settings on record: exon1htt(103Q)mCFP cell line, aggregate imaging, at 2 µM; inhibition of aggregation: stronger effect = higher value; nuclei count: measured here: cell count, toxicity.
The nature of assay [3]: inhibitors of E-selectin induction by TNFa, primary screen, imaging, HUVEC, immunofluorescence, MLSMR starter and 10KST1 sets (AID 487;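 active means visually confirmed hit in the image check and inhibition above 20%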;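 on inhibition: signal is fraction of cell area covered by stained E-selectin grains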;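 on nuclei count: 100% = median nuclei count of all wells on the same plate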). The settings on record: HUVEC TNFalpha-induced E-selectin immunofluorescence imaging, at 2 µM; inhibition: stronger effect = higher value; nuclei count: measured here: cell number, toxicity.
Assay [4] concerns the target Voltage-gated potassium channel subunit beta-2 (Rattus norvegicus) (UniProt P62483). As to the kind of experiment: KvBeta enzyme negative modulators, primary screen, biochemical, NADPH fluorescence (AID 622;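 active means fluorescence slope higher than the sample average by over 3 SD, cut at about -0.22 in these data, passing the limit was not always enough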;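 further: slope of raw intensity against log time taken from 70 to 1610 s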). The settings on record: recombinant KvBeta, 4-cyanobenzaldehyde reduction, at 10 µM, stronger effect = higher value.
The target is the same in assay [5]. In words: KvBeta positive modulators, primary screen, biochemical, NADPH fluorescence (AID 623;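 active means NADPH fluorescence slope more negative than the mean of all samples by about 3 SD, 99.7% confidence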;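 further: fluorescence intensity change per second fitted from 20 to 320 s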). As to conditions: Recombinant KvBeta, NADPH fluorescence decrease slope, 10 min; at 10 µM; stronger effect = lower value.
Assay [6] concerns the target Muscarinic acetylcholine receptor M4 (Homo sapiens) (UniProt P08173). As to the kind of experiment: compounds altering M4/GIRK thallium flux, either direction, primary screen, M4 allosteric agonist project, cell-based, HEK293 M4/GIRK, BTC-AM (AID 625;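 active means fluorescence slope after compound addition differing from the mean of all tested samples at 99.7% confidence, mostly higher but some lower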;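 further: thallium influx through GIRK channels coupled to M4 in HEK293 cells with BTC-AM dye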). As to conditions: at 10 µM, actives lie on both sides. The gist of the method:
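Material: M4/GIRK1/GIRK2 stable HEK293 cell line. Medium: pH 7.3 thallium assay buffer. Dosing: single compound concentration, 10 µM final. Schedule: 1 h dye loading, 2 min kinetic read. Measured by: kinetic fluorescence with BTC-AM dye. Read-out: post-addition slope, 15–24 s, of baseline-normalized fluorescence. Benchmarks: carbachol and DMSO controls.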

Assay [7] can be described thus: inhibitors of Sendai virus-induced IRF3 signaling, primary screen, TLR/RLR signaling modifier project, cell-based, Sendai virus stimulus, luciferase, 10K MLSCN set (AID 602276;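 active means inhibition at or above 50% at 10 µM; inactive means inhibition below 50%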;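 further: firefly luciferase from ISG56 promoter only with Renilla not read in this screen; 0% = Sendai virus plus DMSO and 100% = medium plus DMSO without virus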). As to conditions: HEK293 RL24 IRF3 luciferase reporter, at 10 µM, stronger effect = higher value.
Assay [8] in a line: inhibitors of poly I:C-induced TLR3 signaling, primary screen, cell-based, poly I:C stimulus, luciferase, 10K MLSCN set (AID 602277). The settings on record: HEK293-TLR3 RL24 IRF3 luciferase reporter, at 10 µM, stronger effect = higher value.

Sequence of Voltage-gated potassium channel subunit beta-2 (Rattus norvegicus) (P62483 whole entry, looked up): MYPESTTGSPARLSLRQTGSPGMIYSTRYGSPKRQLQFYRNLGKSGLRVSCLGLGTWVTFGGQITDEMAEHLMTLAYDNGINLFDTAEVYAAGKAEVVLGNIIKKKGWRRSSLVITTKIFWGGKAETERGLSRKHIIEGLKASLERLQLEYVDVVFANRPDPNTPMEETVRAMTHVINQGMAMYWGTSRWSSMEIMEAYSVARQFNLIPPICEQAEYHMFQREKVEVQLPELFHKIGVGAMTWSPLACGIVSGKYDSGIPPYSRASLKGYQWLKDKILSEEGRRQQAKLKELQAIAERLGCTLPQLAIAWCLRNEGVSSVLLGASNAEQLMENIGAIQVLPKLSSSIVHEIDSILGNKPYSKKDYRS
Sequence of Muscarinic acetylcholine receptor M4 (Homo sapiens) (P08173 whole entry, looked up): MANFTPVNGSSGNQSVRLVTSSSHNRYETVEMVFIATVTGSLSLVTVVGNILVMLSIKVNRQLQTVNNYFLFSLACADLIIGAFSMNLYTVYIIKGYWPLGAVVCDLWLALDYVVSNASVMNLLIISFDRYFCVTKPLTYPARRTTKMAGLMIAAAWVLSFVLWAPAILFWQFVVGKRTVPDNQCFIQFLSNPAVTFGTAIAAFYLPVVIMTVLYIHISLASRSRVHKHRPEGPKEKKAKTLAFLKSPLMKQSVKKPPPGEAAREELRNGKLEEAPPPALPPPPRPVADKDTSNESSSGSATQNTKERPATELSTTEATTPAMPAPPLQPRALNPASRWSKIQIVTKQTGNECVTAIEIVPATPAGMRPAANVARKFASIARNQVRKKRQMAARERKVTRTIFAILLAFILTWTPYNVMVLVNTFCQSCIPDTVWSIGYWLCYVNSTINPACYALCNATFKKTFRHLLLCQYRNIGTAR

In the case of `CCOC(=O)c1cc2c(=O)n3cccc(C)c3nc2n(Cc2ccco2)c1=NC(=O)c1cccnc1`, the cell count in assay [1] turned out to be 791. The inhibition was -1.1% (inactive) in assay [1], -59.3% (inactive) in assay [3], 8% (inactive) in assay [7] and -0.151% (inactive) in assay [8]. The inhibition of aggregation in assay [2] is 1.7% (inactive). Moreover, the nuclei count in assay [2] is 108%; in assay [3], 112%. For the same compound, the fluorescence slope in assay [4] was -0.439 (inactive); in assay [6], 0.00326 (inactive). Also, the NADPH fluorescence slope in assay [5] is -2e-05 (inactive).

For the compound `CCOC(=O)c1nnn(-c2nonc2N)c1CN1CCc2ccccc2C1`, the cell count in assay [1] is 200. For the same compound, the inhibition is -3.9% (inactive) in assay [1], -18.4% (inactive) in assay [3], 6.68% (inactive) in assay [7] and 24.5% (inactive) in assay [8]. Moreover, the inhibition of aggregation in assay [2] was -11.1% (inactive). Further, the nuclei count turned out to be 80.6% in assay [2] and 108% in assay [3]. In addition, the fluorescence slope in assay [4] was -0.45 (inactive); in assay [6], 0.00671 (inactive). In addition, the NADPH fluorescence slope in assay [5] was 4.7e-05 (inactive).

With `CCOC(=O)c1sc(NS(=O)(=O)c2ccc(NC(C)=O)cc2)nc1C`, in assay [1], the cell count was found to be 701. Besides, the inhibition in assay [1] was -3.5% (inactive); in assay [3], 1% (inactive); in assay [7], 11.5% (inactive); in assay [8], 19.8% (inactive). For the same compound, the inhibition of aggregation in assay [2] is -10.1% (inactive). Moreover, the values for the nuclei count in assay [2] and in assay [3] were 99.8% and 94.9%, respectively. Moreover, the results for the fluorescence slope in assay [4] and in assay [6] were -0.448 (inactive) and 0.00462 (inactive), respectively. Besides, the NADPH fluorescence slope in assay [5] was 1.6e-05 (inactive).

Turning to `Cc1ccccc1-c1nc(CN2CCC(C(=O)NCc3cccnc3)CC2)c(C)o1`, the cell count in assay [1] was 349. Further, the inhibition was -2.3% (inactive) in assay [1], -149% (inactive) in assay [3], 7.42% (inactive) in assay [7] and 17.2% (inactive) in assay [8]. Moreover, in assay [2], the inhibition of aggregation is -3.7% (inactive). Also, the nuclei count amounted to 103% in assay [2] and 119% in assay [3]. Besides, the fluorescence slope in assay [4] is -0.476 (inactive); in assay [6], 0.00551 (inactive). For the same compound, the NADPH fluorescence slope in assay [5] is -0.000229 (inactive).

For the compound `Cc1cc(C)n(-c2nc3ccccc3c(=O)n2OCCOc2ccccc2)n1`, the cell count in assay [1] was 533. In addition, the inhibition in assay [1] is -9% (inactive); in assay [3] it was -17.9% (inactive); in assay [7] it was -12.3% (inactive); in assay [8] it was -13.3% (inactive). Further, the inhibition of aggregation in assay [2] was -7.8% (inactive). The nuclei count in assay [2] is 107%; in assay [3] it was 94.2%. For the same compound, the fluorescence slope was -0.453 (inactive) in assay [4] and 0.00727 (inactive) in assay [6]. In assay [5], the NADPH fluorescence slope is 8.7e-05 (inactive).

As to `COC(=O)Cc1csc(N)n1`, the cell count in assay [1] turned out to be 743. The inhibition in assay [1] is 10% (inactive); in assay [3], -54.5% (inactive); in assay [7], 12.4% (inactive); in assay [8] it was 22.3% (inactive). In assay [2], the inhibition of aggregation is 15% (inactive). For the same compound, the values for the nuclei count in assay [2] and in assay [3] were 109% and 122%, respectively. Also, the fluorescence slope in assay [4] was -0.529 (inactive); in assay [6], 0.00536 (inactive). Further, the NADPH fluorescence slope in assay [5] was 2.5e-05 (inactive).

Consider `CCOC(=O)c1ccc(N2C(=O)C3CC=CCC3C2=O)cc1` (centres undefined), for which, in assay [1], the cell count is 640. Further, the inhibition in assay [1] is -6.3% (inactive); in assay [3], 40.6% (inactive); in assay [7] it was 1.51% (inactive); in assay [8], -1.14% (inactive). The inhibition of aggregation in assay [2] was -0.1% (inactive). In addition, the nuclei count in assay [2] came out at 104%; in assay [3], 101%. Besides, the fluorescence slope is -0.545 (inactive) in assay [4] and 0.00473 (inactive) in assay [6]. In addition, the NADPH fluorescence slope in assay [5] was -1.8e-05 (inactive).

In the case of `COc1ccc(N2CCN(C(c3cccs3)C(C)NC(=O)c3ccco3)CC2)cc1` (centres undefined), the cell count in assay [1] was 467. In addition, the inhibition in assay [1] was 5.5% (inactive); in assay [3], 11.8% (inactive); in assay [7] it was 8.09% (inactive); in assay [8], 22.4% (inactive). In assay [2], the inhibition of aggregation is -7.1% (inactive). Further, the nuclei count in assay [2] was 83.9%; in assay [3] it was 101%. The fluorescence slope was -0.368 (inactive) in assay [4] and 0.00502 (inactive) in assay [6]. Besides, the NADPH fluorescence slope in assay [5] is -7.2e-05 (inactive).

On to `O=C(Nc1ccc(CN2CCOCC2)cc1)c1cc2ccccc2oc1=O`, for which, in assay [1], the cell count is 426. Moreover, the inhibition in assay [1] is 3.6% (inactive); in assay [3] it was -218% (inactive); in assay [7], 0.662% (inactive); in assay [8], 29.5% (inactive). Besides, in assay [2], the inhibition of aggregation is -12.6% (inactive). For the same compound, the nuclei count in assay [2] stood at 118%; in assay [3], 146%. Besides, the fluorescence slope was -0.53 (inactive) in assay [4] and 0.00463 (inactive) in assay [6]. The NADPH fluorescence slope in assay [5] was -7.9e-05 (inactive).

In the case of `C=Cn1c(C(=O)O)cc(CC)c1-c1ccccc1`, the cell count in assay [1] was determined as 642. Further, the inhibition in assay [1] was -12.5% (inactive); in assay [3], -51.5% (inactive); in assay [7], 10.9% (inactive); in assay [8], 9.07% (inactive). The inhibition of aggregation in assay [2] is -22.8% (inactive). Moreover, the nuclei count in assay [2] turned out to be 107%; in assay [3] it was 112%. The fluorescence slope was -0.55 (inactive) in assay [4] and 0.00458 (inactive) in assay [6]. Besides, the NADPH fluorescence slope in assay [5] is -4.3e-05 (inactive).

As for `CC1(C)CC(=O)c2cnc(NCc3ccco3)nc2C1`, the cell count in assay [1] is 480. The inhibition in assay [1] was 7.7% (inactive); in assay [3], -165% (inactive); in assay [7], -11.5% (inactive); in assay [8], -26.2% (inactive). Further, the inhibition of aggregation in assay [2] was -7.2% (inactive). Also, the nuclei count in assay [2] turned out to be 96.1%; in assay [3], 150%. For the same compound, the fluorescence slope in assay [4] is -0.407 (inactive); in assay [6] it was 0.00659 (inactive). In assay [5], the NADPH fluorescence slope is -1.8e-05 (inactive).

Regarding `O=C(Cc1nn[nH]n1)NCCC1=CCCCC1`, the cell count in assay [1] came to 402. Besides, the inhibition in assay [1] was 1.7% (inactive); in assay [3], -1.4% (inactive); in assay [7] it was 5.61% (inactive); in assay [8] it was 18% (inactive). For the same compound, the inhibition of aggregation in assay [2] was 2.5% (inactive). Also, the nuclei count turned out to be 99.7% in assay [2] and 113% in assay [3]. Besides, the fluorescence slope in assay [4] was -0.567 (inactive); in assay [6], 0.00606 (inactive). For the same compound, the NADPH fluorescence slope in assay [5] is -8.7e-06 (inactive).

`CCOC(=O)N1CCN(C(=O)CCc2c(C)nc3c(c(C)nn3-c3ccc(C)c(C)c3)c2C)CC1`: the cell count in assay [1] was determined as 653. Besides, the inhibition in assay [1] is 0.9% (inactive); in assay [3] it was -63.4% (inactive); in assay [7], 20.5% (inactive); in assay [8] it was 13.8% (inactive). Moreover, the inhibition of aggregation in assay [2] was -9.9% (inactive). Besides, the nuclei count was 100% in assay [2] and 116% in assay [3]. For the same compound, the results for the fluorescence slope in assay [4] and in assay [6] were -0.594 (inactive) and 0.00541 (inactive), respectively. In assay [5], the NADPH fluorescence slope is 1.1e-05 (inactive).

In the case of `Cc1cc(-c2ccccc2)nc2cc(C(=O)NCCCn3ccnc3)nn12`, in assay [1], the cell count came to 908. The inhibition in assay [1] is 6.4% (inactive); in assay [3], -160% (inactive); in assay [7], 16.4% (inactive); in assay [8], 25.4% (inactive). The inhibition of aggregation in assay [2] was 19.7% (inactive). The nuclei count came out at 86.1% in assay [2] and 112% in assay [3]. In addition, the fluorescence slope is -0.362 (inactive) in assay [4] and 0.007 (inactive) in assay [6]. In assay [5], the NADPH fluorescence slope is 1.5e-05 (inactive).
